ChEMBL document CHEMBL4376880, “Developing Inhibitors of the p47phox-p22phox Protein-Protein Interaction by Fragment-Based Drug Discovery” (J Med Chem, 2020)
pKd, pKi: −log10 of the molar value. Active and inactive are the calls of the source. The rule behind the calls is not given here.

How the values were obtained:
[1] = target: T1, Neutrophil cytosol factor 1 (Homo sapiens, UniProt P14598); assay: Covalent inhibition of recombinant human His-tagged p47phox SH3A-B domain (151 to 285 residues) expressed in Escherichia coli BL21 (DE3) cells interaction with Cy5-p22phox149-162 incubated for 10 mins by fluorescence polarization competition assay; details: for pKi: read-out: Ki
T1 sequence (P14598 whole entry, the tested form may be a part): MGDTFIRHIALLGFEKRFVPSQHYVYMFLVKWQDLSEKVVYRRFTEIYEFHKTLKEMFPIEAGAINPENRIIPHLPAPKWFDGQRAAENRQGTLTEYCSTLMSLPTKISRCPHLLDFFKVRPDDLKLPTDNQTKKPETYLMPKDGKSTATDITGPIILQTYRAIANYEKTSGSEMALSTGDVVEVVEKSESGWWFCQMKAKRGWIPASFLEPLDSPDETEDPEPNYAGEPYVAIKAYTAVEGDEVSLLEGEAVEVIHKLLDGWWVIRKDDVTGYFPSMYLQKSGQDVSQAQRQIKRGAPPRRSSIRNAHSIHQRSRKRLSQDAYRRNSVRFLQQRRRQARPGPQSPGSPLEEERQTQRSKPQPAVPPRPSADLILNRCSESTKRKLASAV

[2] = target: T1, Neutrophil cytosol factor 1; assay: Binding affinity to immobilized recombinant human His-tagged p47phox SH3A-B domain (151 to 285 residues) expressed in Escherichia coli BL21 (DE3) cells assessed as dissociation constant by SPR assay
[3] = target: T1, Neutrophil cytosol factor 1; assay: Covalent inhibition of recombinant human His-tagged p47phox SH3A-B domain (151 to 285 residues) expressed in Escherichia coli BL21 (DE3) cells interaction with Cy5-p22phox149-162 incubated for 10 mins in presence of TCEP by fluorescence polarization competition assay
Outline: (§1)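 Heterologous competition FP. The compound was titrated as a 12-point two-fold series in duplicate against 1.25 μM p47phox SH3A-B and 5 nM Cy5-p22phox149-162. Buffer was HBS (50 mM Hepes, 150 mM NaCl, 0.005% Tween 20, pH 7.4), with or without TCEP. Incubation was 10 min or 2 h at room temperature before the FP read.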

[4] = target: T1, Neutrophil cytosol factor 1; assay: Ratio of Ki for recombinant human His-tagged p47phox SH3A-B domain (151 to 285 residues) expressed in Escherichia coli BL21 (DE3) cells in presence of TCEP to Ki for recombinant human His-tagged p47phox SH3A-B domain (151 to 285 residues) expressed in Escherichia coli BL21 (DE3) cells by fluorescence polarization competition assay; outline: as §1
[5] = target: T1, Neutrophil cytosol factor 1; assay: Covalent inhibition of recombinant human His-tagged p47phox SH3A-B domain (151 to 285 residues) expressed in Escherichia coli BL21 (DE3) cells interaction with Cy5-p22phox149-162 incubated for 2 hrs by fluorescence polarization competition assay; outline: as §1
[6] = target: T1, Neutrophil cytosol factor 1; assay: Non-reversible binding affinity to immobilized recombinant human His-tagged p47phox SH3A-B domain (151 to 285 residues) expressed in Escherichia coli BL21 (DE3) cells assessed as slow dissociation rate at 12.5 uM by SPR assay
Outline: (§2)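 p47phox SH3A-B (residues 151-285) immobilized at 4684 RU by His capture then amine coupling; compound injected at 12.5 μM in HBS pH 7.4 (10 mM Hepes, 150 mM NaCl, 0.005% Tween) at 25 °C. Sensorgrams were blank- and reference-subtracted with DMSO calibration. Complex then exposed to 2 mM TCEP.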

[7] = target: T1, Neutrophil cytosol factor 1; assay: Binding affinity to immobilized recombinant human His-tagged p47phox SH3A-B domain (151 to 285 residues) expressed in Escherichia coli BL21 (DE3) cells at 12.5 uM in presence of TCEP by SPR assay; outline: as §2
[8] = target: T1, Neutrophil cytosol factor 1; assay: Binding affinity to recombinant human His-tagged p47phox SH3A-B domain (151 to 285 residues) expressed in Escherichia coli BL21 (DE3) cells assessed as increase in protein molecular weight at 200 uM by ESI/LC-MS analysis
[9] = target: T1, Neutrophil cytosol factor 1; assay: Binding affinity to recombinant human His-tagged p47phox SH3A-B domain (151 to 285 residues) expressed in Escherichia coli BL21 (DE3) cells assessed as protein aggregation by measuring increase in maximum dimensions of the particles by SAXS study analysis
Outline: (§3)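 His-tag removed by HRV-3C protease. Protein (2-5.6 mg/mL, 130-370 μM final) was buffer-exchanged into 10 mM Hepes, 150 mM NaCl, 4% DMSO, pH 7.4, with 100 or 200 μM compound. Samples were held at 6 °C and measured at room temperature, λ 1.34 Å, q 0.01-0.5 Å−1. Fifteen to twenty 60 s frames were radially averaged, and buffer scattering was subtracted.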

[10] = target: T1, Neutrophil cytosol factor 1; assay: Binding affinity to recombinant human His-tagged p47phox SH3A-B domain (151 to 285 residues) expressed in Escherichia coli BL21 (DE3) cells assessed as protein aggregation by measuring increase in SAXS-derived radius of gyration by SAXS study analysis; outline: as §3
[11] = target: T1, Neutrophil cytosol factor 1; assay: Binding affinity to recombinant human His-tagged p47phox SH3A-B domain (151 to 285 residues) expressed in Escherichia coli BL21 (DE3) cells assessed as protein aggregation by measuring increase in concentration-normalized scattering intensity by SAXS study analysis; outline: as §3
[12] = target: T1, Neutrophil cytosol factor 1; assay: Binding affinity to recombinant human His-tagged p47phox SH3A-B domain (151 to 285 residues) expressed in Escherichia coli BL21 (DE3) cells assessed as protein aggregation by SAXS study analysis; details: TDE = time-dependent effect; outline: as §3
[13] = target: T1, Neutrophil cytosol factor 1; assay: Binding affinity to recombinant human His-tagged 15N-labeled p47phox SH3A-B domain (151 to 285 residues) expressed in Escherichia coli BL21 (DE3) cells assessed as compound interaction with protein at Cys196 in SH3A domain by NMR spectroscopy

| Compound | pKi [1] | further results |
| --- | --- | --- |
| Nc1ccc2cc(OCc3ccc(Cl)cc3)ccc2n1 | < 2.70 |  |
| Nc1cnc2ccccc2c1 | < 2.70 |  |
| Nc1ccc2ccccc2c1 [NAPHTHYLAMINE] | < 2.70 |  |
| c1ccc2ncccc2c1 [QUINOLINE] | < 2.70 |  |
| CC(=O)Nc1ccc2ccccc2n1 | < 2.70 |  |
| c1ccc2c(N3CCNCC3)cccc2c1 | 2.82 | pKd [2]: 3.44 |
| Nc1cccc2ncccc12 | < 2.70 |  |
| NCc1ccc2ccccc2n1 | < 2.70 |  |
| Cc1cc(N2CCN(C)CC2)c2ccccc2n1 | < 2.70 |  |
| Nc1ccc2cc(OCC3CCCCC3)ccc2n1 | < 2.70 |  |
| Nc1ccnc2ccccc12 [QUINOLIN-4-AMINE] | 2.82 | pKd [2]: 3.12 |
| CN1CCCN(Cc2ccc(CN)cc2)CC1 |  | Ki [1]: Not Active; pKd [2]: 3.38 |
| Nc1cc(OCc2ccc(Cl)cc2)c2ccccc2n1 | < 2.70 |  |
| COCCNc1ccc2ccccc2n1 | < 2.70 |  |
| Oc1ccc2ccccc2n1 | < 2.70 |  |
| Nc1ccc2cc(OCc3ccccc3)ccc2n1 | < 2.70 |  |
| Nc1cccc2cccnc12 [8-AMINOQUINOLINE] | < 2.70 |  |

| Compound | pKi [1] | further results |
| --- | --- | --- |
| Nc1ccc2cc(COc3ccc(Cl)cc3)ccc2n1 | < 2.70 |  |
| Nc1ccc2cc(-c3ccc(Cl)cc3)ccc2n1 | < 2.70 |  |
| Nc1ccc2cc(OCCOCCOCCOCCOc3ccc4nc(N)ccc4c3)ccc2n1 | 4.49 |  |
| OCCOCCNc1ccc2ccccc2n1 | < 2.70 |  |
| c1ccc2nc(N3CCNCC3)ccc2c1 [QUIPAZINE] | 2.85 | pKd [2]: 3.38 |
| Nc1ncccn1 | < 2.70 |  |
| Nc1cc(Cl)c2ccccc2n1 | < 2.70 |  |
| Cc1cc(N2CCN(C(=O)OC(C)(C)C)CC2)c2ccccc2n1 | < 2.70 |  |
| Nc1ccc2cccc(O)c2n1 | 2.86 |  |
| Nc1cc(O)c2ccccc2n1 | < 2.70 |  |
| Nc1ccc2ncccc2c1 | < 2.70 |  |
| Cc1ccc2ccccc2n1 [QUINALDINE] | < 2.70 |  |
| O=c1c2ccccc2[se]n1-c1ccccc1 [EBSELEN] | 4.20 | pKi [3]: < 3.52; Ratio Ki [4]: > 10; pKi [5]: 4.92; Activity [6]: Active; Activity [7]: inactive; Activity [8]: Active; Activity [9]: Active; Activity [10]: Active; Activity [11]: Active; Activity [12]: Tde; Activity [13]: Active |
| c1cc(N2CCNCC2)ccn1 | 3.52 |  |
| Cc1cc(N)c2ccccc2n1 | 2.97 | pKd [2]: 3.28 |
| Nc1ccccn1 [2-AMINOPYRIDINE] | < 2.70 |  |
| Cc1cc(N2CCNCC2)nc2ccccc12 | 2.97 |  |
